Target: T1, murine ovastacin (Mus musculus, UniProt Q6HA09)
T1 sequence (Q6HA09 86-435 limits assumed): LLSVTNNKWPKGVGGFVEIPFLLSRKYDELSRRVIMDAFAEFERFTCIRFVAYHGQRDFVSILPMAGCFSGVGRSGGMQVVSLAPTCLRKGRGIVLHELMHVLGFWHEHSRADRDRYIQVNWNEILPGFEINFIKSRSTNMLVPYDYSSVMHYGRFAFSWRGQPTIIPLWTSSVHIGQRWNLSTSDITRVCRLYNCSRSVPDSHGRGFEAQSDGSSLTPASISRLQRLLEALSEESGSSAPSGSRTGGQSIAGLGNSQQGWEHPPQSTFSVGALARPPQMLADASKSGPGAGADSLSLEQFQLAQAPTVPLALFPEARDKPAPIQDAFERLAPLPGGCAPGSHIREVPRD
Test: fluorogenic enzyme activity assay, inhibition of murine ovastacin
Type: biochemical
How it was run: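 Recombinant mouse ovastacin was activated with human plasmin (30 min, 10:1 molar ratio). Active enzyme was 1 nM, set by titration with murine fetuin-B. Buffer: 150 mM NaCl, 50 mM Tris·HCl pH 7.4, 0.01% Brij-35, at 37 °C; inhibitors were in DMSO. Reactions started with 25 μM Edans/Dabcyl peptide substrate (final DMSO 1.4%). Initial rates were read ≥1000 s, then proteinase K gave full-turnover calibration. Apparent Ki came from the Morrison equation; two independent experiments, in triplicate.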

| SMILES | Ki |
| --- | --- |
| O=C(CCN(Cc1ccc(Cl)cc1F)Cc1ccc(Cl)c(O)c1F)NO [Compound 12] | 0.75 ± 0.04 µM |
| O=C(CCN(Cc1ccc2c(c1)OCO2)Cc1ccc(Cl)c(O)c1F)NO [Compound 13] | 0.68 ± 0.02 µM |
| O=C(CCN(Cc1ccc2c(c1)OCO2)Cc1ccc(Cl)cc1F)NO [Compound 14] | 1.96 ± 0.08 µM |

Continued by falling Ki, values first:

| Ki | SMILES |
| --- | --- |
| 8.18 ± 0.29 µM | O=C(CCN(Cc1ccncc1)Cc1ccc(Cl)c(O)c1F)NO [Compound 18] |
| 8.12 ± 0.34 µM | O=C(CCN(Cc1cccnc1)Cc1ccc2c(c1)OCO2)NO [Compound 15] |
| 7.58 ± 0.36 µM | O=C(CCN(Cc1ccncc1)Cc1ccc2c(c1)OCO2)NO [Compound 17] |
